Measurements taken from PubChem BioAssay AID489000 (The Scripps Research Institute Molecular Screening Center, 2010).
Activity calls are given as the source filed them.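 The calls were made as follows: active = IC50 for blocking EBNA-1 binding to its DNA probe at or below 10 µM; inactive = the rest.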

Target: Epstein-Barr virus nuclear antigen 1 (EBNA-1) DNA-binding domain
Assay: EBNA-1 DNA-binding inhibitor potency, late-stage follow-up, biochemical, fluorescence polarization, dose response, powder samples (AID 489000)
Settings: Recombinant EBNA-1 DBD, Cy5-DNA fluorescence polarization
Outline: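 Assay system – EBNA-1 DNA-binding region, aa 448-610, recombinant from E. coli · Amount – 246 nM EBNA-1 DBD in buffer before compound addition · Timing – Protein-probe preincubation 30 min, compound exposure 1 h, room temperature · Technique – Cy5 fluorescence polarization · Evaluation – IC50 from sigmoidal dose-response fit · Benchmarks – high control without EBNA-1, low control with EBNA-1 only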

## Cc1cc(C(=O)CSc2nnnn2C)c(C)n1CC1CCCO1 (centres undefined)
  IC50: > 148 µM (inactive)

## COc1ccc(C(=O)Nc2nc3ccc(S(C)(=O)=O)cc3s2)cc1
  IC50: inactive

## CS(=O)(=O)c1ccc2nc(NC(=O)c3ccccc3Cl)sc2c1
  IC50: > 148 µM (inactive)

## Cc1cc(C(=O)CSc2nnnn2-c2ccccc2)c(C)n1Cc1cccs1
  IC50: > 148 µM (inactive)

## COCCn1c(C)cc(C(=O)CSc2nnnn2-c2ccccc2)c1C
  IC50: > 148 µM (inactive)

## O=C(CSc1nnnn1-c1ccccc1)c1ccn(CC2CCCO2)c1 (centres undefined)
  IC50: > 148 µM (inactive)

## COc1ccc2sc(NC(=O)c3ccc(C)c(C)c3)nc2c1
  IC50: > 148 µM (inactive)

## Cc1cc(C(=O)CSc2nnnn2-c2ccc(Cl)cc2)c(C)n1CC1CCCO1 (centres undefined)
  IC50: > 148 µM (inactive)

## CS(=O)(=O)c1ccc2nc(NC(=O)c3cccc(F)c3)sc2c1
  IC50: > 148 µM (inactive)

## Cc1ccc(C(=O)Nc2nc3cc(F)ccc3s2)cc1C
  IC50: > 148 µM (inactive)

## COc1ccc(-n2nnnc2SCC(=O)c2cc(C)n(CC3CCCO3)c2C)cc1 (centres undefined)
  IC50: > 16.4 µM (inactive)

## CCn1c(C)cc(C(=O)CSc2nnnn2-c2ccccc2)c1C
  IC50: > 148 µM (inactive)

## Cc1cc(C(=O)CSc2nnnn2C2CC2)c(C)n1CC1CCCO1 (centres undefined)
  IC50: inactive

## COc1cccc2sc(NC(=O)c3ccc(C)c(C)c3)nc12
  IC50: > 148 µM (inactive)

## Cc1ccc(C(=O)Nc2nc3ccc(Br)cc3s2)cc1C
  IC50: > 148 µM (inactive)

## CS(=O)(=O)c1ccc2nc(NC(=O)c3ccccc3F)sc2c1
  IC50: > 148 µM (inactive)

## Cc1cccc(-n2nnnc2SCC(=O)c2cc(C)n(CC3CCCO3)c2C)c1 (centres undefined)
  IC50: > 148 µM (inactive)

## CS(=O)(=O)c1ccc2nc(NC(=O)c3cccc(Cl)c3)sc2c1
  IC50: > 148 µM (inactive)

## Cc1ccccc1-n1nnnc1SCC(=O)c1cc(C)n(CC2CCCO2)c1C (centres undefined)
  IC50: > 148 µM (inactive)

## COc1cccc(C(=O)Nc2nc3ccc(S(C)(=O)=O)cc3s2)c1
  IC50: inactive

## Cc1cccc(C(=O)Nc2nc3ccc(S(C)(=O)=O)cc3s2)c1
  IC50: inactive

## Cc1cc(C(=O)CSc2nnnn2-c2cccc(F)c2)c(C)n1CC1CCCO1 (centres undefined)
  IC50: > 148 µM (inactive)

## COc1ccccc1C(=O)Nc1nc2ccc(S(C)(=O)=O)cc2s1
  IC50: > 148 µM (inactive)

## Cc1ccc(C(=O)Nc2nc3cc(Br)ccc3s2)cc1C
  IC50: > 148 µM (inactive)

## COc1ccc2nc(NC(=O)c3ccc(C)c(C)c3)sc2c1
  IC50: > 148 µM (inactive)

## Cc1ccccc1C(=O)Nc1nc2ccc(S(C)(=O)=O)cc2s1
  IC50: > 148 µM (inactive)

## Cc1cc(C(=O)CSc2nnnn2-c2ccccc2)c(C)n1C
  IC50: inactive

## Cc1ccc(C(=O)Nc2nc3ccc(S(C)(=O)=O)cc3s2)cc1
  IC50: > 148 µM (inactive)

## CS(=O)(=O)c1ccc2nc(NC(=O)c3ccc(Cl)cc3)sc2c1
  IC50: inactive
